Test results: publication PMC3791465 (Nature Communications, 2013)

Experiments:
Akt (S473) = experiment: Immunoblot of Akt; format: cell-based, human; conditions: MCF-7 and KPL-3C cells, E2-stimulated
In short: (§1)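 Blots were run on nitrocellulose, blocked in 4% BlockAce for 1 h, probed with HRP secondary for 1 h and developed by ECL. Phospho-levels were quantified by densitometry. Representative of four independent experiments.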

MCF-7 cells = experiment: Cell cycle assay by flow cytometry, MCF-7; format: cell-based, human; conditions: MCF-7, 24 h
[1] = test system: ERE within intron 1 of the BIG3 gene; experiment: ChIP on intronic ERE of BIG3; format: cell-based, human; conditions: MCF-7
[2] = test system: ERα (S104/S106, S118, S167, S305 and Y537); experiment: Immunoblot of ERα phosphorylation; format: cell-based, human; conditions: MCF-7 and KPL-3C cells, at least 24 h
In short: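 Blots were on nitrocellulose with HRP secondary and ECL detection. Site-specific ERα phosphorylation was quantified by densitometry and expressed as fold over untreated cells at 0 h. Mean±s.e.m.; experiments were run more than three times in triplicate.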

[3] = test system: MCF-7 xenograft in BALB/c nude mice; experiment: MCF-7 orthotopic xenograft tumour growth; format: in vivo, mouse; conditions: daily 6 μg per day E2, MCF-7
BIG3 expression = BIG3 expression in MCF-7 cells; format: cell-based, human
[4] = test system: ERα / PHB2 chromatin-remodelling complexes; experiment: Co-immunoprecipitation of chromatin-remodelling complexes in nuclear fractions; format: cell-based, human; conditions: MCF-7 and KPL-3C cells, 24 h, E2 present
In short: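 Lysed in 0.1% NP-40 buffer, precleared with normal IgG/Protein G Sepharose 3 h at 4 °C, then incubated with anti-ERα or anti-PHB2 (5 μg) 12 h at 4 °C. Complexes captured on Protein G 1 h, washed three times, resolved by SDS–PAGE and immunoblotted.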

p42/44 MAPK (T202/Y204) = experiment: Immunoblot of p42/44 MAPK; format: cell-based, human; conditions: MCF-7 and KPL-3C cells, E2-stimulated
In short: as §1

[5] = test system: ERE motif within intron 1 of the BIG3 gene; experiment: Luciferase assay, intronic ERE of BIG3; format: cell-based, human; conditions: MCF-7
[6] = test system: Akt, p42/44 MAPK and ERα phosphorylation; experiment: Immunoblot of phosphorylation in TAM-R MCF-7 and T47D cells; format: cell-based, human; conditions: tamoxifen alone or tamoxifen and E2
In short: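 Proteins separated, blotted to nitrocellulose, blocked 1 h, probed, then HRP secondary 1 h and ECL. Akt, p42/44 MAPK and ERα phosphorylation quantified by densitometry; experiments repeated more than three times in triplicate.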

C[C@]12CC[C@@H]3c4ccc(O)cc4CC[C@H]3[C@@H]1CC[C@@H]2O [E2, 17-estradiol]
Akt (S473) phosphorylation (Akt (S473)): clearly increased in a time-dependent manner
apoptotic (sub-G1) cell population (MCF-7 cells): 0.17%
cell cycle distribution (MCF-7 cells): population of cells in the G2/M phase increased
recruitment to intronic ERE of BIG3 [1]: recruitment of ERα and the co-activator SRC-1 was observed
ERα phosphorylation at five sites [2]: clearly increased in response to E2 stimulation
E2-induced tumour growth by E2 alone [3]: induced time-dependent growth of KPL-3C and MCF-7 tumours
BIG3 expression after E2 (BIG3 expression): significantly upregulated in MCF-7 cells in a time-dependent manner
SRC-1 binding/recruitment to ERα [4]: recruited SRC-1 to ERα
p42/44 MAPK (T202/Y204) phosphorylation (p42/44 MAPK (T202/Y204)): clearly increased in a time-dependent manner
luciferase activity, intronic ERE from BIG3 [5]: robust luciferase activity

CC/C(=C(\c1ccccc1)c1ccc(OCCN(C)C)cc1)c1ccccc1 [tamoxifen]
apoptotic (sub-G1) cell population (MCF-7 cells): 0.91%
cell cycle distribution (MCF-7 cells): population in the G1 phase increased
phosphorylation of Akt, p42/44 MAPK and ERα in TAM-R cells [6]: enhanced in response to tamoxifen alone
BIG3 expression after tamoxifen (BIG3 expression; real-time PCR and immunoblot): significant reduction in BIG3 expression at both the transcriptional and protein levels in a dose-dependent manner
